What was measured:
1483 HNSCC cells = assay: Cell imaging assay, fluorescence microscopy; type: cell-based
Summary of the method: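 1483 HNSCC cells in HBSS/Tyrode's, grown to 50% confluency, given 200 nM probe for 0.25 h at 37 °C, washed three times, imaged (propidium iodide filter, 0.5 s exposure, gain 2) at 0.5 and 3 h post-addition. Intensity read at 586/607 nm. Triplicates; Welch-corrected unpaired t test, error as standard error.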

Photophysical properties = type: physicochemical
Summary of the method: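 Samples were diluted to 1 μM and scanned on a photon-counting fluorometer in a 10 x 4 mm cuvette at 25 °C, with excitation/emission spectra recorded in triplicate. Quantum yield was taken relative to a reference fluorophore standard. Extinction coefficient came from absorbance spectra (10 mm pathlength) at 10, 8, 6, 4 and 2 μM dilutions.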

[1] = target: T1, COX-2 in 1483 HNSCC cells (Homo sapiens, UniProt P35354); assay: Cell-based COX-2 inhibition assay in intact 1483 HNSCC cells; conditions: read-out: IC50, cellular COX-2 inhibition
T1 sequence (P35354 18-604): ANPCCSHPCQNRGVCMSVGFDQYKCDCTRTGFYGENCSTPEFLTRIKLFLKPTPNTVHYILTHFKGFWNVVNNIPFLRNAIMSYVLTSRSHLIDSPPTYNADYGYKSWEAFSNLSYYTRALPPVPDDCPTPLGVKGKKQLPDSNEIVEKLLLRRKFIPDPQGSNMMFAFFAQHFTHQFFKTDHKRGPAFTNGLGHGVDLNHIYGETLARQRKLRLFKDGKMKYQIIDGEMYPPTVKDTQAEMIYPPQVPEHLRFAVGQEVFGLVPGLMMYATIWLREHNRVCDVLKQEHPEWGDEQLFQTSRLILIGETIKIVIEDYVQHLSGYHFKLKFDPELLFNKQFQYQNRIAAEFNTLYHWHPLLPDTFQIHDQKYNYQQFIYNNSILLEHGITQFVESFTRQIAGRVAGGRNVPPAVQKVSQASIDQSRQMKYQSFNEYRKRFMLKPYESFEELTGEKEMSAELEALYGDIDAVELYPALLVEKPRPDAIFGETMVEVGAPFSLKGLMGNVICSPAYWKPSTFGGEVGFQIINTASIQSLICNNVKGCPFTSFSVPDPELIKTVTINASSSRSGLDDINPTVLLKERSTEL

mCOX-2 = target: T2, mCOX-2 (Mus musculus, UniProt Q05769); assay: Purified COX-2 isozyme inhibition, TLC assay with [1-14C]arachidonic acid; type: biochemical; conditions: read-out: IC50, inhibition of COX-2, 14C-arachidonic acid substrate
T2 sequence (Q05769 18-604): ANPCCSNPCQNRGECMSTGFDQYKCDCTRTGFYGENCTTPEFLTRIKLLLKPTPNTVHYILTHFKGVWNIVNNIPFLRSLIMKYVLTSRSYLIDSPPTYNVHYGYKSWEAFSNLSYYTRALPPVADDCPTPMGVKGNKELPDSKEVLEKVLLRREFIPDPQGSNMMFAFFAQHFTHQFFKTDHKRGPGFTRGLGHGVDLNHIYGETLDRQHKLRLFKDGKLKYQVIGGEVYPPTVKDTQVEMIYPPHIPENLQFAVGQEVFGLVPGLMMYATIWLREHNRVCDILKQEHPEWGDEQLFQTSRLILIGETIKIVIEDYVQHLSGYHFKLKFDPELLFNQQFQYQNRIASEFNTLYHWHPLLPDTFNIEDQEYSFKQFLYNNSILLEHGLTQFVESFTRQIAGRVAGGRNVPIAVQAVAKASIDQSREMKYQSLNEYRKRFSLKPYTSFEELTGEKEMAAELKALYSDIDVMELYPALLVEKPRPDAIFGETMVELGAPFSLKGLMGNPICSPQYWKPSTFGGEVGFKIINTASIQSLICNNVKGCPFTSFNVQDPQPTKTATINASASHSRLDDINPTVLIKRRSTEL

[2] = test system: COX-2 and ROS in carrageenan-induced inflamed footpad; assay: Fluorescence imaging of carrageenan-induced footpad inflammation; type: in vivo, C57BL/6 mice
[3] = In vivo pharmacokinetic assay, plasma concentration by LC-MS; conditions: CD-1 mice, 10 mg/kg i.p.
[4] = test system: ROS in carrageenan-induced inflamed footpad; assay: Chemiluminescence imaging of ROS in carrageenan-induced footpad inflammation; type: in vivo, C57BL/6 mice; conditions: luminol 5 mg/kg i.v.
[5] = 200 nM, 1483 HNSCC cells, after washout

Compound: Cc1ccc(-c2cc(C(F)(F)F)nn2-c2ccc(S(N)(=O)=O)cc2)cc1 [celecoxib, reference compound]
- effect of preincubation on fluorocoxib Q-H labeling of 1483 HNSCC cells (1483 HNSCC cells; pretreatment before fluorocoxib Q-H): blocked

Compound: fluorocoxib Q-H [FQ-H]
- extinction coefficient (ε) (Photophysical properties; at 586 nm): 44 mM⁻¹ cm⁻¹
- quantum yield (Φfl) (Photophysical properties; at 607 nm): 0.90
- fluorescence labeling of 1483 HNSCC cells (1483 HNSCC cells; fluorocoxib Q-H alone, after repetitive washing): strong perinuclear fluorescence
- IC50 [1]: 0.26 µM
- IC50 (mCOX-2): 0.24 µM

Compound: fluorocoxib Q [FQ]
- extinction coefficient (ε) (Photophysical properties; at 586 nm): < 0.4 mM⁻¹ cm⁻¹
- quantum yield (Φfl) (Photophysical properties; at 607 nm): < 0.19
- fold increase in fluorescence, inflamed over non-inflamed footpads ([2]; 5 mg/kg i.p., imaging 24 h post-injection, average): 9 fold
- fluorescence in inflamed footpad (mean ± sd) ([2]; 5 mg/kg i.p., imaging 24 h post-injection, n = 8, p < 0.001): 7.84x10^8 ± 1.25x10^8
- background signal in non-inflamed footpad ([2]; wild-type C57BL/6 mice, FQ versus CF3-FA): extremely low background signal
- plasma half-life [3]: exceeds 24 h
- cell fluorescence at 0.5 h post-addition (1483 HNSCC cells; [5]): low fluorescence intensity
- cell fluorescence at 3 h post-addition (1483 HNSCC cells; [5]): strong fluorescence
- IC50 [1]: 0.28 µM
- IC50 (mCOX-2): 0.33 µM

Compound: Nc1cccc2c(=O)[nH][nH]c(=O)c12 [luminol]
- fold luminescence, inflamed versus control footpads [4]: 12 fold
- chemiluminescence emission in inflamed footpads (mean ± sd) ([4]; 6 h after carrageenan, n = 8, p < 0.0004): 1251.5 ± 94.9

Compound: COc1ccc2c(c1)c(CC(=O)NCCCCNC(=O)c1ccc(C3=c4cc5c6c(c4Oc4c3cc3c7c4CCCN7CCC3)CCC[N+]=6CCC5)c(C(=O)O)c1)c(C)n2C(=O)c1ccc(Cl)cc1 [FA, fluorocoxib A, reference compound]
- extinction coefficient (ε) (Photophysical properties; at 579 nm): 45 mM⁻¹ cm⁻¹
- quantum yield (Φfl) (Photophysical properties; at 602 nm, FA used as standard for comparison): 0.93
